In article PMC3589821 (Biochemistry, 2013):
Changes are numbered by the printed parent chain.

What was measured:
[1] = molecular target: T1, Ath α-DOX (Arabidopsis thaliana, UniProt Q9SGH6); experiment: X-ray crystal structure, […] Å; type: binding; details: iron liganded to His-389; water as sixth ligand; pH 8.0
T1 sequence (Q9SGH6 1-639): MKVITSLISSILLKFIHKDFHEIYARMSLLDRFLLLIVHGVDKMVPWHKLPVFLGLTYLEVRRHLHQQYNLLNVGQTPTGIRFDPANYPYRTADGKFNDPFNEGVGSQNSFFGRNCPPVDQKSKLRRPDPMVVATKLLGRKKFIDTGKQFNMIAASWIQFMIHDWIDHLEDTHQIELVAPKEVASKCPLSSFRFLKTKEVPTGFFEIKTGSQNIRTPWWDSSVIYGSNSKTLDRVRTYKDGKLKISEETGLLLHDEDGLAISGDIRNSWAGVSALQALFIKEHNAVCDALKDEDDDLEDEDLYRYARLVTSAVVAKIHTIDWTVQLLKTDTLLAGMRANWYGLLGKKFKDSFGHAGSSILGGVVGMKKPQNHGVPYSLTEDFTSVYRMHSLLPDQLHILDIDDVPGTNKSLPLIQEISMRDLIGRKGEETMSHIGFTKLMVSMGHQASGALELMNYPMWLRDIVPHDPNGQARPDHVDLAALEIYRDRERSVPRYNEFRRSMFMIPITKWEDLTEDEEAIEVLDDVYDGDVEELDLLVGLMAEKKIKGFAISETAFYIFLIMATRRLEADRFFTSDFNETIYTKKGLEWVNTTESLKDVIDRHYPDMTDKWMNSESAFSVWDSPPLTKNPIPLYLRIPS

[2] = molecular target: T1, Ath α-DOX; experiment: oxygen electrode, oxygenase activity; type: biochemical; details: co-substrate O2
Summary of the method: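 Codon-optimized Ath α-DOX (wild type or point mutants) was expressed in E. coli M15 with 1mM IPTG and 250μM δ-aminolevulinic acid at 23°C for 16 h. It was solubilized in 0.7% C10M, purified by IMAC and size exclusion, and dialyzed a week in 20mM TRIS pH 8.0, 150mM NaCl, 0.2% C10M to remove imidazole. O2 consumption was followed by oxygen electrode with αLA, LA or OA substrates. KM values came from triplicate measurements.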

[3] = molecular target: T2, Ath α-DOX (Arabidopsis thaliana, UniProt Q9SGH6, H318Q); experiment: oxygen electrode, oxygenase activity; type: biochemical; details: co-substrate O2
T2 sequence (Q9SGH6 1-639 H318Q): T1 sequence (Q9SGH6 1-639) with H318Q

[4] = molecular target: T1, Ath α-DOX; experiment: oxygen electrode, oxygenase activity; type: biochemical; details: 1 mM imidazole, 60 min preincubation

| Compound | Km [2] [µM] | other results |
| --- | --- | --- |
| C=CC1=C(C)C2=Cc3c(C=C)c(C)c4[n]3[Fe+][n]3c(c(C)c(CCC(=O)O)c3=CC3=NC(=C4)C(C)=C3CCC(=O)O)=CC1=N2 [heme] |  | X-ray crystal structure, 1.70 Å [1]: The heme is liganded to the side chain of His-389 |
| CCCCCCCC/C=C\CCCCCCCC(=O)O [OA, oleic acid] | 15 ± 1.9 |  |
| CCCCC/C=C\C/C=C\CCCCCCCC(=O)O [LA, linoleic acid] | 23 ± 2 | Km [3]: 18.2 ± 2.4 µM |
| CC/C=C\C/C=C\C/C=C\CCCCCCCC(=O)O [αLA, α-linolenic acid] | 36 ± 3.2 |  |
| c1c[nH]cn1 [imidazole] |  | % reduction in activity at 1 mM [4]: 50% |
